Data published in article PMC8866227 (Clinical Cancer Research, 2021).
Read-outs that look alike come from different tables or passages of the source. Each block holds one molecule with its values, some of them ahead of it.

What was measured:
[1] = test system: CCL2-directed migration of canine PBMCs; format: cell-based
[2] = test system: CCL2-directed monocyte migration; assay: Ex vivo CCL2-directed monocyte migration of PBMCs from treated dogs; format: in vivo, dog; details: for dogs with reduction of CCL2-mediated ex vivo monocyte migration from baseline: 10 mg/kg cohort
Summary of the method: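 Blood was drawn at baseline and at rechecks (days 7, 14, 28 in the 10 mg/kg cohort) and ACK-lysed within 1 h. Fresh PBMCs were assayed immediately for CCL2-directed transwell migration. Chemotactic index is the fold-change over negative-control wells, expressed as % of week 0.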

[3] = Losartan plasma pharmacokinetics in dogs; format: in vivo, dog; details: for AUC(0-t) / Cmax: dog, plasma, po
human PBMCs [4] = assay: RNA-seq differential gene expression of losartan-treated human PBMCs; format: cell-based; details: losartan 10 μg/mL 24 h vs control
Summary of the method: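 PBMCs from healthy male and female donors were Ficoll-isolated from EDTA blood and plated at 3e6/mL in RPMI, 10% FBS, penicillin/streptomycin and L-glutamine. […] Extracted RNA was sequenced. Counts were RUVr-normalized, differential expression was called by limma-voom/edgeR, and GSEA was run.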

human PBMCs [5] = assay: Transwell human PBMC migration to human OS cell line conditioned media; format: cell-based; details: 1 hour pretreatment, 10 μg/mL losartan
Summary of the method: (§1)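 Four human (THP-1, human PBMC) or four canine (canine PBMC) OS cell lines, kept in DMEM/10% FBS at 37°C and 5% CO2, supplied conditioned media as chemoattractant in transwell migration assays. Wells were run in technical triplicate or quadruplicate. […] Results are mean ± SD, one-way ANOVA with Tukey.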

CCL2 = assay: Plasma CCL2 concentration in treated dogs by ELISA; format: in vivo, dog; details: for dogs with posttreatment increases in plasma CCL2 / mean increase in plasma CCL2 above baseline: 10 mg/kg cohort
TGFβ = assay: Serum TGF-β concentrations in treated dogs; format: in vivo, dog; details: high losartan dose 10 mg/kg + toceranib
THP-1 cells = assay: Transwell THP-1 monocyte migration to human OS cell line conditioned media; format: cell-based; details: 1 hour pretreatment, 10 μg/mL losartan
Summary of the method: as §1

CCL2–CCR2 signaling = details: independent of AT1R; cited from earlier work
[6] = test system: peripheral blood myeloid cells; assay: Peripheral blood total myeloid cell counts; format: in vivo, dog; details: week 4 posttreatment, low- and high-dose cohorts combined n=19
human PBMCs [7] = assay: Gene Set Enrichment Analysis; format: cell-based; details: losartan treated vs control PBMCs
lung metastatic burden = details: cited from earlier work
[8] = Systolic blood pressure monitoring in treated dogs; format: in vivo, dog; details: 1 and 10 mg/kg cohorts, repeated blood pressure measurements
[9] = test system: lung metastatic osteosarcoma; assay: Clinical response; format: in vivo, dog; details: single agent toceranib, dogs with metastatic OS

mean plasma concentration ([3]; 1 mg/kg oral cohort, OS dogs, ~6 h post dose): 6.8 ng/mL
AUC(0-t) ([3]; 2.5 mg/kg): 303 ng·h/mL
Cmax ([3]; 2.5 mg/kg): 76.7 ng/mL
AUC(0-t) ([3]; 10 mg/kg): 1580 ng·h/mL
Cmax ([3]; 10 mg/kg): 509 ng/mL
Compound: CCCCc1nc(Cl)c(CO)n1Cc1ccc(-c2ccccc2-c2nn[nH]n2)cc1 [losartan]
CCL2-directed migration of canine PBMCs, % of untreated positive control wells ([1]; losartan 100 ng/mL in vitro): 42%
CCL2-directed migration of canine PBMCs, % of untreated positive control wells ([1]; losartan 10 μg/mL in vitro): 12%
CCL2-mediated ex vivo monocyte migration following treatment ([2]; 1 mg/kg losartan cohort (+ toceranib), OS dogs): unexpectedly increased
dogs with reduction of CCL2-mediated ex vivo monocyte migration from baseline ([2]; week 1): 7 of 14
dogs with reduction of CCL2-mediated ex vivo monocyte migration from baseline ([2]; week 2): 8 of 15
dogs with reduction of CCL2-mediated ex vivo monocyte migration from baseline ([2]; week 4): 7 of 11
genes downregulated (human PBMCs [4]): 27 genes
genes upregulated (human PBMCs [4]): 32 genes
human PBMC migration to OS conditioned media (human PBMCs [5]): significant inhibited
dogs with increases in plasma CCL2 (CCL2; 1 mg/kg cohort, 2 weeks posttreatment): five of six
dogs with posttreatment increases in plasma CCL2 (CCL2; week 2): 12 of 15
mean increase in plasma CCL2 above baseline (CCL2; week 2): 149.4%
dogs with posttreatment increases in plasma CCL2 (CCL2; week 4): 11 of 12
mean increase in plasma CCL2 above baseline (CCL2; week 4): 186.3%
serum TGFβ posttreatment (TGFβ): no posttreatment changes
THP-1 migration to OS conditioned media (THP-1 cells): significant inhibited
monocyte recruitment, noncompetitive inhibition of CCL2–CCR2 signaling induced ERK1/2 activation (CCL2–CCR2 signaling): potently inhibits
total peripheral blood myeloid cells (combined monocyte and neutrophil counts) [6]: significant reduction
pathways significantly (Padj < 0.05) downregulated by GSEA (human PBMCs [7]): 409 pathways
lung metastatic burden in mice (lung metastatic burden): significantly reduced
hypotension associated with losartan treatment [8]: no dogs experienced any significant hypotension

Compound: Cc1[nH]c(/C=C2\C(=O)Nc3ccc(F)cc32)c(C)c1C(=O)NCCN1CCCC1 [toceranib, toceranib phosphate]
Clinical benefit rate (SD, PR, and CR) [9]: 18%
Progression-free survival, range [9]: 7 to 176 days
